Only some compounds are listed: those with a hit (about 2.4% of all), similar ones and a draw of the others.
Efa HMGR inh – blocks class II HMG-CoA reductase of Enterococcus faecalis; inhibition, % at 10 µM; 190,000 compounds, 0.41% hits; purified E. faecalis HMGR, NADPH absorbance 340 nm kinetic;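 active = inhibition above a set limit, the median over all tested compounds plus 3 SD, cut at about 9.5% in these data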;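 also: enzyme runs in reverse so mevalonate oxidation gives rising NADPH absorbance; 0% = complete reaction with DMSO and 100% = background rate lacking mevalonate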
EP2 mod – EP2 receptor (human) modulation; induction, % at 25 µM; EP2-expressing cells, cAMP HTRF FRET, PGE2 co-stimulation; P43116; 260,000 compounds, 0.83% hits;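 active = compounds whose cAMP rise, as percent of the full-agonist control response, exceeds 60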;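 also: rat C6 glioma line stably carrying human EP2 under a CMV promoter; the protocol text gives 20 µM as final concentration; 100% = response of wells given 1 µM PGE2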
Target sequence (P43116 whole entry, looked up): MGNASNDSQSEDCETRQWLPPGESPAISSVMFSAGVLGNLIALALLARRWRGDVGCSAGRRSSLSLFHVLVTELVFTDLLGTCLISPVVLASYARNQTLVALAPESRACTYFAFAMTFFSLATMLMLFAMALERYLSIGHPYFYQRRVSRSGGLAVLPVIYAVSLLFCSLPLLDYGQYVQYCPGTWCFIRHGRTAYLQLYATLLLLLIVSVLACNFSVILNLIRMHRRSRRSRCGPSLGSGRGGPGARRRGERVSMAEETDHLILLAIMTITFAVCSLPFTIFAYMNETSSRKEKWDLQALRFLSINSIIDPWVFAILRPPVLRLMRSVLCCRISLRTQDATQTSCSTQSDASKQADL
PGE2 EP2 inh – inhibitors of human EP2 prostaglandin E2 receptor | P43116 | C6 glioma cells expressing human EP2, cAMP TR-FRET; cells stimulated with saturating PGE2 | inhibition, % at 25 µM | 260,000 compounds, 0.52% hits | AID 1422;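 active = percent inhibition above 40 after rounding to a whole number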;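 also: rat C6 glioma host cells with rolipram phosphodiesterase inhibitor present; the protocol text gives 20 µM as final concentration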
bCat nuc transl – modulators of beta-catenin nuclear translocation | HeLa beta-catenin nuclear translocation, immunofluorescence imaging | 190,000 compounds, 0.3% hits | AID 1665 | nuclear translocation activity, % at 5 µM;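 active = nuclear translocation activity above 50% at 5 µM, with a well cell count of 50 or more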;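 also: per-cell ratio of nuclear to cytoplasmic median beta-catenin stain intensity; plate controls were DMSO negative control for no effect and GSK-3 inhibitor IX positive control for full effect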
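Technique: fluorescence imaging of beta-catenin antibody stain plus DAPI / Material: human HeLa cell line / Incubation: compound treatment 24 h, 37°C, 5% CO2 / Read-out basis: % activation of per-cell nuclear versus cytoplasmic median beta-catenin signal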
MT stabilize HCS – stabilizes microtubules in HeLa cells; HeLa tubulin immunostaining HCS, 24 h; share of cells brighter than vehicle mean+2SD; 200,000 compounds, 0.83% hits; % tubulin-high responders, % at 10 µM;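 active = plate Z-score above 3 for both tubulin-high and condensed-nucleus cell shares, with cell loss under 80%, at 10 µM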;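 also: anti alpha tubulin signal scored within the nucleus-defined area of each cell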
TbHK1 inh – blocks Trypanosoma brucei hexokinase 1 activity | recombinant TbHK1, G6PDH-coupled NADH A340 | AID 1430 | inhibition, % at 10 µM | 220,000 compounds, 0.11% hits;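 active = inhibition of 50% or more in the single-dose primary screen; inactive = inhibition below 50%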
EP2 confirm – human EP2 receptor cAMP induction, negative in counter-screens; C6 glioma EP2 cells, cAMP HTRF induction; plus low (about EC15) PGE2 agonist; 1,300 compounds, 47% hits; AID 1080; calls only at 20 µM (by protocol); shares compounds with EP2 mod;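 active = cAMP induction above 50% in the main assay while under 30% in all four parallel counter assays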;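 also: rat C6 glioma cells stably expressing human EP2 receptor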
An asterisk follows results filed as active; i = inactive; . = not tested or not shown; + = active, no number.

SMILES	Efa HMGR inh	EP2 mod	PGE2 EP2 inh	bCat nuc transl	MT stabilize HCS	TbHK1 inh	EP2 confirm
CC(=O)NC1CC2CCCC(C1)N2CC(=O)Nc1ccc(N(C)C)cc1 (stereo not given)	.	-53	11	.	.	.	.
CCOC(=O)c1c(NC(=O)CN2CCN(C(=O)c3ccco3)CC2)sc2c1CCCC2	2	60	.	-2	4	-14	i
CCC(=O)Oc1ccc2c(C)cc(=O)oc2c1C(=O)c1ccccc1	0	69*	2	.	2	-16	i
COc1ccc(-c2cc(C(F)(F)F)nc(N3CCCCC3)n2)cc1OC	-4	55	2	-1	3	-20	+
O=C(O)COc1cccc(NC(=O)c2ccccc2)c1	-1	96*	7	-6	2	-4	+
CC(=O)N1Cc2ccccc2C(C)CC12CCCCC2 (stereo not given)	-4	66*	11	0	4	21	+
Cc1nc(SCC(=O)N2CCC(C)CC2)c2c(C)c(C)sc2n1	.	-7	7	.	.	.	.
N#Cc1c(N)nc2c3c(sc(=N)c2c1N)NC(=O)CC3c1ccccc1 (stereo not given)	4	42	14	0	5	1	.
Cc1nc(SCc2ccccc2)nc2c1CCCC2	.	54	13	.	.	.	.
Cc1c(/C=N/NC(=O)COc2ccccc2[N+](=O)[O-])c2ccccc2n1C	-1	-83	9	3	3	21	.
CCCNC(=O)c1c(O)c2cc(OC)c(OC)cc2[nH]c1=O	.	-18	17	.	.	.	.
Cc1cc2cc(C#N)c(N3CCN(C(=O)c4ccc(F)cc4)CC3)nc2cc1C	.	-112	10	.	.	.	.
O=C1CCCC2=C1C(c1cccs1)Nc1ccc3ncccc3c12 (stereo not given)	1	-13	12	1	4	-11	.
Cc1cc(Cl)ccc1NC(=O)c1ccco1	.	-36	18	.	.	.	.
COc1ccccc1-c1nnc(SCC(=O)c2ccc(C3CCCCC3)cc2)n1Cc1ccco1	4	54	7	-2	3	16	+
O=C(c1cccc(Cl)c1)N(Cc1nc2ccccc2c(=O)[nH]1)C1CCCC1	.	21	8	.	.	.	.
Cc1cc(C)n(CCC(=O)NC2(c3cccc(F)c3)CCCC2)n1	.	24	.	.	.	.	.
CC1CCN(c2nc(-c3ccncc3)nc3ccccc23)CC1	-2	79*	12	-3	2	-12	i
CC(C)Cc1nc2sc3c(=O)[nH]cnc3c2c2c1CCC2	-2	74*	5	0	6	-7	i
COC(=O)c1[nH]c2ccccc2c1NS(=O)(=O)c1ccc(F)c(C)c1	-4	77*	4	-2	7	23	+
Oc1ccc(CNc2ccc(C(F)(F)F)cc2)c2cccnc12	.	-106	12	.	.	.	.
O=C(CSCc1ccc(F)cc1)NCc1ccc2c(c1)OCO2	-2	16	7	-2	5	6	.
CC(C)c1ccc(/C=N/Nc2cc(N3CCOCC3)nc(N3CCOCC3)n2)cc1	1	96*	9	-3	3	-17	+
Cc1ccccc1Cn1c(-c2cncs2)nc2ccccc21	3	68*	16	.	4	4	i
C[C@H](C(=O)c1ccccc1)[C@@H](c1ccccc1)N1CCOCC1	.	56	12	.	.	.	+
SMILES	Efa HMGR inh	EP2 mod	PGE2 EP2 inh	bCat nuc transl	MT stabilize HCS	TbHK1 inh	EP2 confirm
CCSc1nc2c(c(=O)[nH]c(=O)n2C)n1Cc1ccc(Cl)cc1	-2	66*	11	-1	1	1	i
Cc1cc(C)c(C)c(Cn2c(CO)nc3ccccc32)c1C	2	80*	5	-2	2	7	+
COc1ccccc1N(C(=O)NCc1ccccc1)C1=NCC(C)S1 (stereo not given)	-1	69*	9	.	3	0	+
Cc1nn(CC(=O)Nc2ccncc2)c(=O)c2cc3ccsc3n12	.	-31	.	.	.	.	.
C=CCN1CCN(C(c2nnnn2C2CCCC2)C(C)C)CC1 (stereo not given)	.	-4	9	.	.	.	.
CCOC(=O)C(C)Sc1nc(-c2ccccc2)nc2ccccc12 (stereo not given)	-6	87*	3	-1	2	-4	+
CCSc1ncnc2sc3c(c12)CCC3	-4	73*	12	.	2	2	+
O=C(c1cc(S(=O)(=O)N2CCOCC2)c(Cl)cc1Cl)N1CCCCC1	-8	-35	8	-6	2	4	.
CC(=O)c1cccc(NC(=O)C2CC(c3ccc(F)cc3)=NO2)c1 (stereo not given)	-1	-47	8	.	2	4	.
COc1ccc(CNc2c(-c3ccc(O)cc3)nc3cnccn23)cc1	.	-69	13	.	.	.	.
O=C(Nc1cccc2cccnc12)c1ccc(Br)o1	-3	69*	7	-2	3	-9	i
Cc1sc2ncnc(SCc3ccco3)c2c1C	-3	64*	9	-8	3	-2	+
CCOC(=O)c1c(-c2ccc(C)cc2)csc1NC(=O)c1ccc(N2C(=O)CCC2=O)cc1	1	70*	12	-2	2	-15	i
O=C(Cc1ccc(Br)cc1)Nc1ccccc1Sc1ccccc1	-1	68*	0	-1	4	2	+
Cc1ccccc1NC(=S)N(Cc1ccco1)C(C)c1cccs1 (stereo not given)	-2	51	5	-1	1	2	i
CC1CCc2c(sc3nc(C4CC4)n4c(SCc5cc(=O)[nH]c6ccccc56)nnc4c23)C1 (stereo not given)	.	2	6	.	.	.	.
CC1CC(C)(C)N(C(=O)Cn2cnc3c(cnn3-c3ccccc3)c2=O)c2ccccc21 (stereo not given)	.	-69	12	.	.	.	.
CC(C)c1ccc2c(c1)CCC1C(C)(C(N)=O)CCCC21C (stereo not given)	.	52	5	.	.	.	+
Cc1nn2c(N3CCN(C(=O)c4ccco4)CC3)cc(C(C)(C)C)nc2c1-c1ccccc1	-4	78*	9	1	9	-30	+
Cn1c(CO)nc2ccccc21	.	-8	11	.	.	.	.
COCCn1c(SCC(=O)Nc2ccc(F)cc2)nnc1-c1ccco1	.	-2	19	.	.	.	.
Cn1c(=O)c2c(SCc3cccnc3)nc(CC(C)(C)C)nc2n(C)c1=O	-2	59	6	.	3	2	+
COc1ccc2nc(-c3ccccc3)[nH]c2c1	0	-15	13	0	4	-9	.
